Reference: PMC10171401 (Nature methods, 2022)
Where two headings read alike, the source gives them in different places.

Columns and labels:
[1] = system: cAMP in L23 pyramidal neurons; assay: In vivo 2pFLIM of tonic cAMP in L23 pyramidal neurons of awake head-fixed mice; design: species or system mouse; conditions: for effect on cAMP in neuronal dendrites / effect on cAMP in neuronal somas: intraperitoneal, yohimbine 5 mg/kg, propranolol 25 mg/kg
Outline: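 Awake, head-fixed mice carried cAMPFIRE-L in L2/3 somatosensory neurons, introduced by in utero electroporation at E15.5, and were imaged by 2pFLIM through a cranial window fitted at P30–60. Isoflurane (1.5%) was given by nose cone; other drugs were given i.p., including morphine at 25 mg/kg. Lifetime was taken as mean photon emission time from soma and dendrite ROIs. Data are mean ± s.e.m.; paired two-tailed t-test.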

cAMP in L23 neurons = assay: In vivo 2pFLIM of cAMP responses to enforced running in L23 neurons; design: species or system mouse; conditions: intraperitoneal injection; cAMPFIRE-L
Outline: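 cAMPFIRE-L was expressed in L2/3 somatosensory pyramidal neurons by in utero electroporation of C57BL/6 embryos at E15.5. Plasmid (~2–3 μg/μL, 1 μL) went into the lateral ventricle, followed by five 100-ms pulses at 35 V, 1 Hz. A cranial window was fitted at P30–60 with two weeks' recovery. Awake head-fixed mice on a treadmill (rotary-encoder velocity) were imaged by 2pFLIM of running-evoked responses before and after i.p. drug.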

cAMP [2] = type: cell-based, human; conditions: propranolol 1 μM; HEK cells
Outline: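 HEK-293 cells were grown in MEM with 10% FBS at 37°C in 5% CO2, plated on poly-D-lysine coverslips and transfected by Lipofectamine-2000 (0.5–3 μg plasmid per dish). Cells were given norepinephrine, then 25 μM forskolin plus 50 μM IBMX. CFP/YFP ratios were computed after per-channel background subtraction and normalized to the forskolin/IBMX response. Concentration-response curves were fitted with the Hill equation.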

cAMP [3] = assay: 2pFLIM response to norepinephrine in CA1 neurons in cultured hippocampal slices; type: cell-based, rat
Outline: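 Rat hippocampal slices (400 μm, P6–7 pups of both sexes) were cultured at 35°C in 5% CO2 and imaged 2–3 days after transfection in carbogen-gassed aCSF with 4 mM CaCl2 and 4 mM MgCl2. CA1 neurons expressing cAMPFIRE-M received 0.1 μM norepinephrine with or without 1 μM propranolol, followed by wash. cAMPFIRE-L and its R279E mutant received 1 μM norepinephrine. Data are mean ± s.e.m. over cells.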

SMILES	effect on cAMP levels in neuronal somas ([1]; 1.5% inhaled, measured using cAMPFIRE-L)	time to plateau of cAMP decrease post administration ([1]; morphine 25 mg/kg)	effect on cAMP activity in L23 neurons ([1]; morphine 25 mg/kg, cAMPFIRE-L)	effect on negative cAMP responses to enforced running (cAMP in L23 neurons)	effect on positive cAMP responses to enforced running (cAMP in L23 neurons)	effect on sensor response to norepinephrine (cAMP [2])	effect on sensor response to norepinephrine (cAMP [3])	effect on cAMP in neuronal dendrites ([1]; cAMPFIRE-L)	effect on cAMP in neuronal somas ([1]; cAMPFIRE-L)
FC(F)OC(Cl)C(F)(F)F (stereo not shown) [Isoflurane, isoflurane]	significantly reduced								
CN1CC[C@]23c4c5ccc(O)c4O[C@H]2[C@@H](O)C=C[C@H]3[C@H]1C5 [Morphine, morphine]		~ 40 minutes	decreased						
CC(C)NCC(O)COc1cccc2ccccc12 (stereo not shown) [propranolol]				reduced	did not affect	blocked	blocked	decreased	decreased
COC(=O)[C@@H]1[C@H]2C[C@H]3c4[nH]c5ccccc5c4CCN3C[C@@H]2CC[C@@H]1O [yohimbine]				significantly attenuated	increased			increased	little effect
